Among the data in ChEMBL document CHEMBL1126736, “Synthesis and antiherpes virus activity of 1,5-anhydrohexitol nucleosides” (J Med Chem, 1993) are MIC and IC50 values, retold here.

≈ marks a conversion by molar mass, not a printed value. Where only a bound is given, the exact number is not on record here.

What is called IC50 is the concentration needed to halve the response being measured. A lower IC50 goes with greater potency.

In one assay the test system is Human alphaherpesvirus 3. Kind of assay: Inhibitory concentration against VZV strain YS in human embryonic lung (HEL) cell culture. It counts as functional.
Settings: not given
Compound `O=c1[nH]c(=O)n(C2COC(CO)C(O)C2)cc1I` (stereo unspecified) came in with an MIC above 100 µg/mL.
Consider `O=c1[nH]c(=O)n([C@H]2C[C@H](O)[C@@H](CO)O2)cc1/C=C/Br` [BRIVUDINE], for which the MIC came to 0.0015 µg/mL (≈ 0.0045 µM).

For another assay, the system named is Human alphaherpesvirus 1. The assay is described as follows: Inhibitory concentration against HSV type 1 strain F in human embryonic skin muscle (ESM) fibroblast cell culture.
Settings: not given
It counts as functional. The gist of the method: (§1)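 Assay in human embryonic skin-muscle (ESM) cells grown in 96-well trays. The value is the concentration that reduces virus-induced cytopathicity by 50%. Single representative experiment.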
Compound `O=c1[nH]c(=O)n(C2COC(CO)C(O)C2)cc1I` (stereo unspecified) gave an MIC of 0.07 µg/mL (≈ 0.19 µM).
In turn, `O=c1[nH]c(=O)n([C@H]2C[C@H](O)[C@@H](CO)O2)cc1/C=C/Br` [BRIVUDINE] gave an MIC of 0.004 µg/mL (≈ 0.012 µM).

The next assay deals with FM3A. The assay is described as follows: Inhibitory concentration required to reduce the growth of murine FM3A cells by 50%. It counts as functional, cell-based. Conditions: Mus musculus. A digest of the protocol:
(§2)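 Cytostatic assay. The value is the concentration that reduces the growth (viability) of the cells by 50%.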
In the case of `O=c1[nH]c(=O)n(C2COC(CO)C(O)C2)cc1I` (stereo unspecified), the IC50 is above 100 µg/mL.

The next assay deals with HEL. The assay is described as follows: Inhibitory concentration required to inhibit cell growth by 50% in human embryonic lung (HEL) cell culture.
Settings: not given
It counts as functional. A digest of the protocol:
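Uninfected HEL cells grown in 96-well trays. The value is the concentration that reduces cell growth by 50%. Single representative experiment.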
`O=c1[nH]c(=O)n(C2COC(CO)C(O)C2)cc1I` (stereo unspecified) returned an MIC above 50 µg/mL.
On to `O=c1[nH]c(=O)n([C@H]2C[C@H](O)[C@@H](CO)O2)cc1/C=C/Br` [BRIVUDINE], for which the MIC was above 200 µg/mL.

The test system of another assay is L1210. The assay is described as follows: Inhibitory concentration required to reduce the growth of murine L1210 cells by 50%. Type of assay: functional, cell-based. Conditions: Mus musculus. A digest of the protocol: as §2
Compound `O=c1[nH]c(=O)n(C2COC(CO)C(O)C2)cc1I` (stereo unspecified) registered a half-inhibitory concentration (IC50) above 100 µg/mL.

The subject of another assay is MT4. Kind of assay: Inhibitory concentration required to reduce the growth of human MT-4 cells by 50%. It counts as functional, cell-based.
Settings: not given
The gist of the method: as §2
The compound `O=c1[nH]c(=O)n(C2COC(CO)C(O)C2)cc1I` (stereo unspecified) had an IC50 above 100 µg/mL.

A further assay relates to Human alphaherpesvirus 2. The assay is described as follows: Inhibitory concentration against HSV type 2 strain 196 in human embryonic skin muscle (ESM) fibroblast cell culture. It counts as functional.
Settings: not given
The gist of the method: as §1
The compound `O=c1[nH]c(=O)n(C2COC(CO)C(O)C2)cc1I` (stereo unspecified) had an MIC of 0.07 µg/mL (≈ 0.19 µM).
As to `O=c1[nH]c(=O)n([C@H]2C[C@H](O)[C@@H](CO)O2)cc1/C=C/Br` [BRIVUDINE], the MIC is 300 µg/mL (≈ 901 µM).

Another assay concerns Human alphaherpesvirus 3. Kind of assay: Inhibitory concentration against VZV strain OKA in human embryonic lung (HEL) cell culture. It counts as functional.
Settings: not given
As for `O=c1[nH]c(=O)n(C2COC(CO)C(O)C2)cc1I` (stereo unspecified), the MIC is above 100 µg/mL.
In turn, `O=c1[nH]c(=O)n([C@H]2C[C@H](O)[C@@H](CO)O2)cc1/C=C/Br` [BRIVUDINE] yielded an MIC of 0.0007 µg/mL (≈ 0.0021 µM).

Another assay deals with Human alphaherpesvirus 2. The assay is described as follows: Inhibitory concentration against HSV type 2 strain G in human embryonic skin muscle (ESM) fibroblast cell culture. Type of assay: functional.
Settings: not given
A digest of the protocol: as §1
`O=c1[nH]c(=O)n(C2COC(CO)C(O)C2)cc1I` (stereo unspecified): the MIC was determined as 0.07 µg/mL (≈ 0.19 µM).
The same measure, in the same setting: under `O=c1[nH]c(=O)n([C@H]2C[C@H](O)[C@@H](CO)O2)cc1/C=C/Br` [BRIVUDINE] stands 10 µg/mL (≈ 30 µM).

A further assay concerns Human immunodeficiency virus 2. Kind of assay: Inhibitory concentration required to achieve 50% protection of MT-4 cells against cytopathicity of […]. Type of assay: functional, organism-based. The following applies: Human immunodeficiency virus 2, MT4. The gist of the method:
(§3)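 MT-4 cells infected with HIV-1 (strain III_B) or HIV-2 (strain ROD). The value is the concentration that protects the cells from virus cytopathicity by 50%.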
In general terms: Protection from cytopathic effect is a common read-out in antiviral testing.
Compound `O=c1[nH]c(=O)n(C2COC(CO)C(O)C2)cc1I` (stereo unspecified) showed an IC50 above 100 µg/mL.

In the next assay the test system is Cytomegalovirus. Kind of assay: Inhibitory concentration against CMV strain Davis in human embryonic lung (HEL) cell culture. It counts as functional. The following applies: Human betaherpesvirus 5. The gist of the method:
(§4)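 Plaque-reduction assay in human embryonic lung (HEL) cells grown in 96-well trays. The value is the concentration that reduces virus plaque formation by 50%. Single representative experiment.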
In turn, `O=c1[nH]c(=O)n(C2COC(CO)C(O)C2)cc1I` (stereo unspecified) gave an MIC above 10 µg/mL.
The compound `O=c1[nH]c(=O)n([C@H]2C[C@H](O)[C@@H](CO)O2)cc1/C=C/Br` [BRIVUDINE] displayed an MIC above 100 µg/mL.

The test system of a further assay is Human alphaherpesvirus 1. The assay is described as follows: Inhibitory concentration against HSV type 1 strain KOS in human embryonic skin muscle (ESM) fibroblast cell culture. It counts as functional.
Settings: not given
Consider `O=c1[nH]c(=O)n(C2COC(CO)C(O)C2)cc1I` (stereo unspecified), for which the MIC is 0.07 µg/mL (≈ 0.19 µM).
Consider `O=c1[nH]c(=O)n([C@H]2C[C@H](O)[C@@H](CO)O2)cc1/C=C/Br` [BRIVUDINE], for which the MIC came to 0.004 µg/mL (≈ 0.012 µM).

Another assay deals with MOLT-4. Kind of assay: Inhibitory concentration required to reduce the growth of human MOLT-4 cells by 50%. Type of assay: functional, cell-based.
Settings: not given
The gist of the method: as §2
As to `O=c1[nH]c(=O)n(C2COC(CO)C(O)C2)cc1I` (stereo unspecified), the IC50 was above 100 µg/mL.

A further assay relates to Human alphaherpesvirus 3. The assay is described as follows: Inhibitory concentration against TK-VZV strain 07-1 in human embryonic lung (HEL) cell culture. Type of assay: functional.
Settings: not given
Turning to `O=c1[nH]c(=O)n(C2COC(CO)C(O)C2)cc1I` (stereo unspecified), the MIC is above 100 µg/mL.
`O=c1[nH]c(=O)n([C@H]2C[C@H](O)[C@@H](CO)O2)cc1/C=C/Br` [BRIVUDINE] came in with an MIC of 8 µg/mL (≈ 24 µM).

The next assay has as its system Human immunodeficiency virus 1. The assay is described as follows: Inhibitory concentration required to achieve 50% protection of MT-4 cells against cytopathicity of […]. It counts as functional, organism-based. The following applies: Human immunodeficiency virus 1, MT4. A digest of the protocol:
as §3
Consider `O=c1[nH]c(=O)n(C2COC(CO)C(O)C2)cc1I` (stereo unspecified), for which the IC50 was above 100 µg/mL.

The subject of another assay is Human alphaherpesvirus 1. Kind of assay: Inhibitory concentration against HSV type 1 strain Mc Intyre in human embryonic skin muscle (ESM) fibroblast cell culture. It counts as functional.
Settings: not given
A digest of the protocol:
as §1
With `O=c1[nH]c(=O)n(C2COC(CO)C(O)C2)cc1I` (stereo unspecified), the MIC was 0.07 µg/mL (≈ 0.19 µM).
As for `O=c1[nH]c(=O)n([C@H]2C[C@H](O)[C@@H](CO)O2)cc1/C=C/Br` [BRIVUDINE], the MIC was found to be 0.02 µg/mL (≈ 0.06 µM).

A further assay deals with ESM. Kind of assay: Inhibitory concentration required for morphologic alteration in normal cell in human embryonic skin muscle (ESM) fibroblast cell culture. Type of assay: functional.
Settings: not given
The gist of the method: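 Uninfected ESM cells in 96-well trays, examined under the microscope. The value is the minimal concentration that causes a detectable change in normal cell morphology. Tested up to 400 μg/mL. Single representative experiment.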
As for `O=c1[nH]c(=O)n(C2COC(CO)C(O)C2)cc1I` (stereo unspecified), the MIC is above 400 µg/mL.
For `O=c1[nH]c(=O)n([C@H]2C[C@H](O)[C@@H](CO)O2)cc1/C=C/Br` [BRIVUDINE], the MIC was above 400 µg/mL.

For the next assay, the system named is Human alphaherpesvirus 1. The assay is described as follows: Inhibitory concentration against TK-HSV type 1 strain B2006 in human embryonic skin muscle (ESM) fibroblast cell culture. Type of assay: functional.
Settings: not given
A digest of the protocol:
as §1
`O=c1[nH]c(=O)n(C2COC(CO)C(O)C2)cc1I` (stereo unspecified) had an MIC above 200 µg/mL.
Consider `O=c1[nH]c(=O)n([C@H]2C[C@H](O)[C@@H](CO)O2)cc1/C=C/Br` [BRIVUDINE], for which the MIC is above 400 µg/mL.

Another assay deals with Human alphaherpesvirus 2. The assay is described as follows: Inhibitory concentration against HSV type 2 strain Lyons in human embryonic skin muscle (ESM) fibroblast cell culture. Type of assay: functional.
Settings: not given
The gist of the method: as §1
The compound `O=c1[nH]c(=O)n(C2COC(CO)C(O)C2)cc1I` (stereo unspecified) registered an MIC of 0.07 µg/mL (≈ 0.19 µM).
`O=c1[nH]c(=O)n([C@H]2C[C@H](O)[C@@H](CO)O2)cc1/C=C/Br` [BRIVUDINE] registered an MIC of 70 µg/mL (≈ 210 µM).

Another assay has as its system Cytomegalovirus. The assay is described as follows: Inhibitory concentration against CMV strain AD169 in human embryonic lung (HEL) cell culture. Type of assay: functional. Conditions: Human betaherpesvirus 5. A digest of the protocol:
as §4
In turn, `O=c1[nH]c(=O)n(C2COC(CO)C(O)C2)cc1I` (stereo unspecified) registered an MIC above 10 µg/mL.
The compound `O=c1[nH]c(=O)n([C@H]2C[C@H](O)[C@@H](CO)O2)cc1/C=C/Br` [BRIVUDINE] displayed an MIC above 100 µg/mL.

In another assay the test system is Vaccinia virus. Kind of assay: Inhibitory concentration against VV in human embryonic skin muscle (ESM) fibroblast cell culture. The following applies: Orthopoxvirus vaccinia. It counts as functional.
Compound `O=c1[nH]c(=O)n(C2COC(CO)C(O)C2)cc1I` (stereo unspecified) had an MIC above 200 µg/mL.
`O=c1[nH]c(=O)n([C@H]2C[C@H](O)[C@@H](CO)O2)cc1/C=C/Br` [BRIVUDINE] showed an MIC of 2 µg/mL (≈ 6 µM).

The test system of the next assay is Vesicular stomatitis virus. Kind of assay: Inhibitory concentration against VSV in human embryonic skin muscle (ESM) fibroblast cell culture. It counts as functional.
Settings: not given
Turning to `O=c1[nH]c(=O)n(C2COC(CO)C(O)C2)cc1I` (stereo unspecified), the MIC is above 200 µg/mL.
Turning to `O=c1[nH]c(=O)n([C@H]2C[C@H](O)[C@@H](CO)O2)cc1/C=C/Br` [BRIVUDINE], the MIC is above 200 µg/mL.

The next assay relates to CCRF-CEM. Kind of assay: Inhibitory concentration required to reduce the growth of human CEM cells by 50%. Type of assay: functional, cell-based.
Settings: not given
A digest of the protocol:
as §2
For `O=c1[nH]c(=O)n(C2COC(CO)C(O)C2)cc1I` (stereo unspecified), the IC50 is above 100 µg/mL.

For the next assay, the system named is Human alphaherpesvirus 3. The assay is described as follows: Inhibitory concentration against TK-VZV strain YS-R in human embryonic lung (HEL) cell culture. Type of assay: functional.
Settings: not given
On to `O=c1[nH]c(=O)n(C2COC(CO)C(O)C2)cc1I` (stereo unspecified), for which the MIC is above 100 µg/mL.
The same measure, in the same setting: the figure for `O=c1[nH]c(=O)n([C@H]2C[C@H](O)[C@@H](CO)O2)cc1/C=C/Br` [BRIVUDINE] is 30 µg/mL (≈ 90.1 µM).
